Results of several laboratories.
gag-pol reverse transcriptase: Gag-Pol polyprotein, reverse transcriptase (gag-pol, Human immunodeficiency virus 1, UniProt P03366)
gyrA: DNA gyrase subunit A (gyrA, Escherichia coli K-12, UniProt P0AES4)
OPRD1: Delta-type opioid receptor (OPRD1, Homo sapiens, UniProt P41143)
HTR3A: 5-hydroxytryptamine receptor 3A (HTR3A, Homo sapiens, UniProt P46098)

| Compound | target | test | measurement | value |
| --- | --- | --- | --- | --- |
| Cc1cc(C)cc(S(=O)(=O)c2c(C(=O)NCCNS(=O)(=O)c3ccc(F)cc3)[nH]c3ccc(Cl)cc23)c1 | gag-pol reverse transcriptase | enzyme activity, inhibitor, ELISA | IC50 | 66 nM |
| CC1=C(/C=C/C2=CCC[C@@]3(C)[C@H]2CC[C@@H]3[C@@](C)(O)CCCC(C)C)C[C@@H](O)CC1 | Oxysterols receptor LXR-alpha (NR1H3, Homo sapiens, UniProt Q13133) | coactivator recruitment, agonist, TR-FRET | EC50 | 10 to 100 nM |
| Cc1cc(C)cc(S(=O)(=O)c2c(C(=O)NCCCCNS(=O)(=O)c3ccc(C#N)cc3)[nH]c3ccc(Cl)cc23)c1 | gag-pol reverse transcriptase | enzyme activity, inhibitor, ELISA | IC50 | 120 nM |
| CC(C)COc1c(NC(=O)c2ccc(NC(=O)[C@H](CC(N)=O)NC(=O)c3ccc(NC(=O)c4ccc([N+](=O)[O-])cc4)cc3)cc2)ccc(C(=O)Nc2ccc(C(=O)O)cc2)c1O | gyrA | enzyme activity, inhibitor | IC50 | 900 nM |
| CNc1nc(C#Cc2ccc(Br)s2)nc2c1ncn2[C@H]1[C@H](O)[C@H](O)[C@]2(C(=O)OC)C[C@H]12 | OPRD1 | ligand displacement, radioligand | Ki | > 10000 nM |
| CC(C)Oc1c(NC(=O)c2ccc(NC(=O)[C@H](CC(N)=O)NC(=O)c3ccc(NC(=O)c4ccc(C5(C(F)(F)F)N=N5)cc4)cc3)cc2)ccc(C(=O)Nc2ccc(C(=O)O)cc2)c1O | gyrA | enzyme activity, inhibitor | IC50 | 16000 nM |
| N#Cc1ccc(Nc2nc(N)cc(Oc3c(F)cc(-c4ccccc4)cc3F)n2)cc1 | gag-pol reverse transcriptase | enzyme activity, inhibitor | IC50 | 70 nM |
| O[C@@H]1[C@H](O)[C@@H]2C[C@@H]2[C@H]1n1cnc2c(NCC(c3ccccc3)c3ccccc3)nc(C#Cc3ccccc3)nc21 | OPRD1 | ligand displacement, radioligand | Ki | > 10000 nM |
| Cc1cc(C)cc(S(=O)(=O)c2c(C(=O)NCCNS(=O)(=O)c3ccccc3F)[nH]c3ccc(Cl)cc23)c1 | gag-pol reverse transcriptase | enzyme activity, inhibitor, ELISA | IC50 | 83 nM |
| CO[C@@H](C(N)=O)[C@H](NC(=O)c1ccc(NC(=O)c2ccc(C#N)cc2)cc1)C(=O)Nc1ccc(C(=O)Nc2ccc(C(=O)Nc3ccc(C(=O)O)cc3)c(O)c2OC(C)C)cc1 | gyrA | enzyme activity, inhibitor | IC50 | 400 nM |
| CCCCN1CCC(COC(=O)c2ccc(N)c(OCF)c2)CC1 | HTR3A | cell-free assay, radioligand | Ki | > 10000 nM |
| Cc1ccc(S(=O)(=O)NCCCCNC(=O)c2[nH]c3ccc(Cl)cc3c2S(=O)(=O)c2cc(C)cc(C)c2)cc1 | gag-pol reverse transcriptase | enzyme activity, inhibitor, ELISA | IC50 | 140 nM |
| CNc1nc(C#Cc2ccccc2)nc2c1ncn2[C@H]1[C@H](O)[C@H](O)[C@@H]2C[C@@H]21 | OPRD1 | ligand displacement, radioligand | Ki | > 10000 nM |
| CC(C)Oc1c(-n2cc(-c3ccc(NC(=O)C(CC(N)=O)NC(=O)c4ccc(NC(=O)c5ccc(C#N)cc5)cc4)cc3)nn2)ccc(C(=O)Nc2ccc(C(=O)O)cc2)c1O (centres unmarked) | gyrA | enzyme activity, inhibitor | IC50 | 1500 nM |
| Cc1cc(C)cc(S(=O)(=O)c2c(C(=O)NCCCNS(=O)(=O)c3cccnc3)[nH]c3ccc(Cl)cc23)c1 | gag-pol reverse transcriptase | enzyme activity, inhibitor, ELISA | IC50 | 41 nM |
| N#Cc1ccc(Nc2nc(N)cc(Oc3ccc(-c4cccc(C#N)c4)cc3F)n2)cc1 | gag-pol reverse transcriptase | enzyme activity, inhibitor | IC50 | 340 nM |
| CC(C)Oc1c(NC(=O)c2ccc(NC(=O)[C@H](CC(N)=O)NC(=O)c3ccc(NC(=O)c4ccccc4)cc3)cc2)ccc(C(=O)Nc2ccc(C(=O)O)cc2)c1O | gyrA | enzyme activity, inhibitor | IC50 | 4000 nM |
| CNC(=O)[C@@]12C[C@@H]1[C@@H](n1cnc3c(NC)nc(C#Cc4ccc(F)c(F)c4)nc31)[C@H](O)[C@@H]2O | OPRD1 | ligand displacement, radioligand | Ki | > 10000 nM |
| Cc1cc(C)cc(S(=O)(=O)c2c(C(=O)NCCCNS(=O)(=O)c3ccc(C#N)cc3)[nH]c3ccc(Cl)cc23)c1 | gag-pol reverse transcriptase | enzyme activity, inhibitor, ELISA | IC50 | 100 nM |
| CCn1c(-c2nc3cc(C(=O)N4CCC[C@@H](N)C4)cc(OC)c3n2C)cc2cccnc21 | HTR3A | calcium signal, agonist | EC50 | > 50100 nM |
| CNc1nc(C#Cc2ccc(Cl)s2)nc2c1ncn2[C@H]1[C@H](O)[C@H](O)[C@]2(C(=O)OCCC(C)C)C[C@H]12 | OPRD1 | ligand displacement, radioligand | Ki | > 10000 nM |
| Cc1ccc(S(=O)(=O)NCCCCCNC(=O)c2[nH]c3ccc(Cl)cc3c2S(=O)(=O)c2cc(C)cc(C)c2)cc1 | gag-pol reverse transcriptase | enzyme activity, inhibitor, ELISA | IC50 | 130 nM |
| CCCCC(=O)[C@@]12C[C@@H]1[C@@H](n1ccc3c(NC)nc(C#Cc4ccc(Cl)s4)nc31)[C@H](O)[C@@H]2O | OPRD1 | ligand displacement, radioligand | Ki | > 10000 nM |
| Cc1cc(C)cc(S(=O)(=O)c2c(C(=O)NCCCCCNS(=O)(=O)c3ccc(C#N)cc3)[nH]c3ccc(Cl)cc23)c1 | gag-pol reverse transcriptase | enzyme activity, inhibitor, ELISA | IC50 | 160 nM |
| O[C@@H]1[C@H](O)[C@@H]2C[C@@H]2[C@H]1n1cnc2c(NCCc3ccccc3)nc(C#Cc3ccccc3)nc21 | OPRD1 | ligand displacement, radioligand | Ki | > 10000 nM |
| CC(C)Oc1c(NC(=O)c2ccc(NC(=O)[C@H](CC(N)=O)NC(=O)c3ccc(NC(=O)c4ccc([N+](=O)[O-])c(OC(C)C)c4O)cc3)cc2)ccc(C(=O)Nc2ccc(C(=O)O)cc2)c1O | gyrA | enzyme activity, inhibitor | IC50 | > 50000 nM |
